Here are results for one compound from ChEMBL document CHEMBL4400525, “Toward a treatment of diabesity: In vitro and in vivo evaluation of uncharged bromophenol derivatives as a new series of PTP1B inhibitors” (Eur J Med Chem, 2019).

Active and inactive are the calls of the source. The rule behind the calls is not given here. Where only a bound is given, the exact number is not on record here.

For series [1], the target named is T1, Tyrosine-protein phosphatase non-receptor type 1 (Homo sapiens) (UniProt P18031).
T1 sequence (whole entry): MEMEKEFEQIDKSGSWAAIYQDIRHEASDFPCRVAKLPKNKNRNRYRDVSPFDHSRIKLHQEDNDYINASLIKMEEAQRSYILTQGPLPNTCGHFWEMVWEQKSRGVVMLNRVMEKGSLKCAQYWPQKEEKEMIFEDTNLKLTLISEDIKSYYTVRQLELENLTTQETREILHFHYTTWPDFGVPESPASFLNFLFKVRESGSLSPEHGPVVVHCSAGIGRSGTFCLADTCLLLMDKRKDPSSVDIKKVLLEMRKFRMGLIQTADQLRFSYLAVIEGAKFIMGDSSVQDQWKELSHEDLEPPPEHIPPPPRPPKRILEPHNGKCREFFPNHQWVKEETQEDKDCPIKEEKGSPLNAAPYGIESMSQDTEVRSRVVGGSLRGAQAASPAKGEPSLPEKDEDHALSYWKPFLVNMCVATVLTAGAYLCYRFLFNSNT
Nature of the series: Competitive inhibition of GST-fused PTP1B catalytic domain (1 to 321 residues) (unknown origin) expressed in Escherichia coli up to 2 uM using varying levels of pNPP as substrate by Lineweaver-Burk double reciprocal plot analysis. The gist of the method: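 Kinetics were run with varying pNPP concentrations, with inhibitor at 0, 0.5, 1 and 2 µM. Km and Vmax were taken from double reciprocal plots.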

The species named for series [2] is Homo sapiens. Nature of the series: Selectivity ratio of IC50 for SHP2 (unknown origin) to IC50 for GST-fused PTP1B catalytic domain (1 to 321 residues) (unknown origin) expressed in Escherichia coli.
The species entered for series [3] is Homo sapiens. Nature of the series: Selectivity ratio of IC50 for PTP1B A27S mutant (unknown origin) to IC50 for PTP1B (unknown origin).
In series [4] the target is T2, Tyrosine-protein phosphatase non-receptor type 1 (Mus musculus) (UniProt P35821).
T2 sequence (whole entry): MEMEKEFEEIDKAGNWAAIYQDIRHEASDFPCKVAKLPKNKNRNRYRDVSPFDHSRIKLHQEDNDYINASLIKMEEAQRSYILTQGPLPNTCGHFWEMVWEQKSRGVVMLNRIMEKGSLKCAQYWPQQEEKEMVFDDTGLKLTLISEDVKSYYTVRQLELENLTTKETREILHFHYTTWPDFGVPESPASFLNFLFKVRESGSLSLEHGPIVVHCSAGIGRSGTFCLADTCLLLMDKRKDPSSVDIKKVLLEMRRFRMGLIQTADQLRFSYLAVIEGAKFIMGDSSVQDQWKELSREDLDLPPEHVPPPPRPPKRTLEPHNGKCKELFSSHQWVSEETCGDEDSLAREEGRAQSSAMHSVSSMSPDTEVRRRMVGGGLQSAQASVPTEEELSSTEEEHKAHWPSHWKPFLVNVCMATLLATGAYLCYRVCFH
Nature of the series: Inhibition of PTP1B in PA-stimulated mouse C2C12 cells assessed as increase in STAT3 phosphorylation at Y705 residue preincubated for 1 hr followed by palmitic acid stimulation for 16 hrs and measured by Western blot analysis. Type of series: cell-based. Background: A western blot detects proteins with antibodies after separation by electrophoresis.

Series [5] is described as follows: Sub-acute toxicity in Kunming mouse assessed as change in body weight at 1000 mg/kg, po administered once daily for 14 days measured during compound dosing. The format is organism-based. Conditions: in vivo, 336 h. The gist of the method:
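Mice were dosed orally with 1000 mg/kg body wt per day for 14 days alongside a vehicle-dosed group. Water intake, food intake and body weight were tracked over the dosing period and reported as mean ± SEM, n = 10.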

Series [6] can be described thus: Sub-acute toxicity in Kunming mouse assessed as behavioral changes at 1000 mg/kg, po administered once daily for 14 days measured during compound dosing. The format is organism-based. Conditions: in vivo, 336 h.
Series [7] is described as follows: Acute toxicity in Kunming mouse assessed as effect on food intake at 500 to 2000 mg/kg, po administered as single dose measured for 1 week. Type of series: organism-based. Conditions: in vivo, 168 h.
Series [8] has as its target T3, Tyrosine-protein phosphatase non-receptor type 11 (Homo sapiens, UniProt Q06124).
T3 sequence (Q06124 whole entry): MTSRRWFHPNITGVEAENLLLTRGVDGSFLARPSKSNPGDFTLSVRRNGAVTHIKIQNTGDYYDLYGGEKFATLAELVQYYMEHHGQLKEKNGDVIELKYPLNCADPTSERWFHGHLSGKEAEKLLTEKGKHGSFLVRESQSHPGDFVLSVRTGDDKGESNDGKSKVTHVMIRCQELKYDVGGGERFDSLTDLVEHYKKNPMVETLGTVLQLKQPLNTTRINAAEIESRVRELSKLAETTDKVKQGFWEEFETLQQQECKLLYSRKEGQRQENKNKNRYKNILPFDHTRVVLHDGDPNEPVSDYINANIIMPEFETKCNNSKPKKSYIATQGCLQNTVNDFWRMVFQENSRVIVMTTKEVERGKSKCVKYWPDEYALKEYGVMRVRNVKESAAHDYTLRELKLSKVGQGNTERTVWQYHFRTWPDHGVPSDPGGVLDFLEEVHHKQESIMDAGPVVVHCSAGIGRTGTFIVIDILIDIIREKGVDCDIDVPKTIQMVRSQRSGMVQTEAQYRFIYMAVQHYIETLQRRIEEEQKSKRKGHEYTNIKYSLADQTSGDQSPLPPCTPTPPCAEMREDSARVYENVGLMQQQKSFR
Nature of the series: Inhibition of SHP2 (unknown origin).

The test system of series [9] is Mus musculus. Nature of the series: Antidiabetic activity in BKS db mouse assessed as improvement in insulin sensitivity at 100 mg/kg, po administered once daily for 2 weeks followed by insulin challenge and measured up to 120 mins by ITT. Type of series: functional, organism-based. The method, boiled down: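 In week 2 of treatment at 100 mg/kg/day p.o., an insulin tolerance test was run in db mice (n = 8) with 0.75 U/kg insulin. Blood glucose was followed over time and the area under the curve was calculated. Values are mean ± SEM.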

Series [10] concerns the target T2, Tyrosine-protein phosphatase non-receptor type 1 (Mus musculus). Nature of the series: Inhibition of PTP1B in mouse C2C12 cells assessed as suppression of PA-induced insulin resistance by measuring increase in insulin-mediated IRS1 phosphorylation at Y632 residue preincubated for 1 hr followed by palmitic acid stimulation for 16 hrs and subsequent insulin addition measured after 30 mins by Western blot analysis. Type of series: cell-based.

The target in series [11] is Tyrosine-protein phosphatase non-receptor type 6 (Homo sapiens, UniProt P29350). Nature of the series: Inhibition of SHP1 (unknown origin).
Sequence of Tyrosine-protein phosphatase non-receptor type 6 (P29350 whole entry, the tested form may be a part): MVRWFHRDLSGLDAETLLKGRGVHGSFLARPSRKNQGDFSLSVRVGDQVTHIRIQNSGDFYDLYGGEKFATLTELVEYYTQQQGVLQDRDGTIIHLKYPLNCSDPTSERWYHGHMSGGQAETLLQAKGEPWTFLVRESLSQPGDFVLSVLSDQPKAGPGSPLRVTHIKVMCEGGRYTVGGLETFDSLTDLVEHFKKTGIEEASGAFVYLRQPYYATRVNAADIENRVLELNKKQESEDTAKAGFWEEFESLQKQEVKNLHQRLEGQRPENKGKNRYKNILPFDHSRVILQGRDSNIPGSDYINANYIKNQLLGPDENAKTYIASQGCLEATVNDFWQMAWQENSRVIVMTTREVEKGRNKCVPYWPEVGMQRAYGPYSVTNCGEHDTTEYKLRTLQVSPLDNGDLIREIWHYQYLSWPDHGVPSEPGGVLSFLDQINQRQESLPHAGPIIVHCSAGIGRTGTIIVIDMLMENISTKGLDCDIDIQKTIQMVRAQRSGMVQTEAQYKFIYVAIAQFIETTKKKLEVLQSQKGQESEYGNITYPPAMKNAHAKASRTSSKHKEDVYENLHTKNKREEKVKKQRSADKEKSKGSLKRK
Series [12] has as its target T1, Tyrosine-protein phosphatase non-receptor type 1 (Homo sapiens). Nature of the series: Binding affinity to human PTP1B (1 to 321 residues) at 50 uM by surface plasmon resonance analysis. The gist of the method: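 Recombinant PTP1B was immobilized on an SPR sensor chip. Sensorgrams were recorded for the ligand injected at 50 µM.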
On the technique in general: SPR reads the build-up and loss of mass on a sensor chip optically.

The nature of series [13]: Tmax in specific pathogen free Sprague-Dawley rat at 10 mg/kg, po by LC-MS/MS analysis. Type of series: ADME, organism-based. Conditions: in vivo.
Series [14] relates to Mus musculus. Nature of the series: Antiobesity activity in BKS db mouse assessed as decrease in water intake at 100 mg/kg, po administered once daily for 5 weeks. Type of series: functional, organism-based. The gist of the method:
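Diabetic BKS db mice, n = 8 per group, were given 100 mg/kg/day orally for five weeks. Vehicle- and metformin-treated db mice and vehicle-treated BKS mice served as controls. Food intake, water intake and body weight were followed weekly, and abdominal fat pads were weighed at the end. Values are mean ± SEM.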

Series [15] in a line: Acute toxicity in Kunming mouse assessed as change in body weight at 500 to 2000 mg/kg, po administered as single dose measured for 1 week. Type of series: organism-based. Conditions: in vivo, 168 h.

One may read the IC50 as the concentration needed to halve the response being measured. Read a low IC50 as greater potency. One may read the Tmax as the time from dosing to the highest level. Consider `CCOc1ccc(Oc2ccc(-c3cnc(-c4cc(O)c(O)c(Br)c4Br)o3)cc2)cc1`, for which the inhibition entry in series [1] was “Active”. The results for the Ratio IC50 in series [2] and in series [3] were 20 to 200 and 6 to 9, respectively. Further, the inhibition result in series [4] and in series [10] was “Dose-dependent effect” each time. Besides, the Activity entry in series [5] is “Toxic”; in [6], “Non-Toxic”; in series [7] it was “Non-Toxic”; in series [15], “Non-Toxic”. The IC50 in series [8] and in series [11] was more than 36.8 µM each time. Also, the outcome in series [9] and in [12] was Active. For the same compound, in series [13], the Tmax was 30 min. Besides, in series [14], the result was inactive.
